Results as given in ChEMBL document CHEMBL1122216, “2-(Aminomethyl)phenols, a new class of saluretic agents. 6. Effects of N,O-spiroannulation and subsequent quaternization” (1983).

Tests used:
[1] = system: Rattus norvegicus; assay: Antihypertensive activity after po administration of 40 mg/kg dose in spontaneously hypertensive(SH) rats; score is for average value of four animals; type: functional
In short: (§1)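 Spontaneously hypertensive rats were scored by the maximum fall in blood pressure: 0, <20 mm; 1, <30 mm; 2, <40 mm; 3, >40 mm Hg.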

[2] = system: Rattus norvegicus; assay: Antihypertensive activity after administration of 20 mg/kg dose in spontaneously hypertensive(SH) rats; score is for average value of four animals; type: functional; in short: as §1
[3] = system: Rattus norvegicus; assay: Saluretic property after administration in rats; type: functional
In short: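 Rats were housed three per cage, with three cages per dose. Sodium excreted over the first 5 h was scored from the geometric mean: 0, <2 mequiv; ±, >2; 1, <8; 2, <15; 3, <25; 4, <35; 5, <45; 6, <55 mequiv.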

[4] = system: Canis familiaris; assay: Saluretic property in an anesthetized dog after 5 mg/kg administration; type: functional, Canis lupus familiaris
[5] = system: Rattus norvegicus; assay: Antihypertensive activity after intraperitoneal administration of 20 mg/kg dose in spontaneously hypertensive(SH) rats; score is for average value of two animals; type: functional; in short: as §1
[6] = system: Rattus norvegicus; assay: Antihypertensive activity after oral administration of 5 mg/kg dose in spontaneously hypertensive(SH) rats; type: functional; in short: as §1
[7] = system: Rattus norvegicus; assay: Antihypertensive activity after oral administration of 20 mg/kg dose in spontaneously hypertensive(SH) rats; type: functional; in short: as §1
[8] = system: Canis familiaris; assay: Saluretic property in a anesthetized dog after 5 mg/kg oral administration; type: functional, Canis lupus familiaris
[9] = system: Rattus norvegicus; assay: Antihypertensive activity after intraperitoneal administration of 20 mg/kg dose in spontaneously hypertensive(SH) rats; type: functional; in short: as §1
[10] = system: Rattus norvegicus; assay: Antihypertensive activity after po administration of 5 mg/kg dose in spontaneously hypertensive(SH) rats; score is for average value of two animals; type: functional; in short: as §1
[11] = system: Canis familiaris; assay: Saluretic property in an average of two anesthetized dog after 5 mg/kg po administration; type: functional, Canis lupus familiaris
[12] = system: Rattus norvegicus; assay: Antihypertensive activity after administration of 5 mg/kg dose in spontaneously hypertensive(SH) rats; score is for average value of four animals; type: functional; in short: as §1
[13] = system: Rattus norvegicus; assay: Antihypertensive activity after po administration of 20 mg/kg dose in spontaneously hypertensive(SH) rats; score is for average value of six animals; type: functional; in short: as §1
[14] = system: Rattus norvegicus; assay: Antihypertensive activity after administration of 20 mg/kg dose in spontaneously hypertensive(SH) rats; score is for average value of two animals; type: functional; in short: as §1
[15] = system: Rattus norvegicus; assay: Antihypertensive activity after po administration of 5 mg/kg dose in spontaneously hypertensive(SH) rats; Score is for average value of two animals; type: functional; in short: as §1
[16] = system: Rattus norvegicus; assay: Antihypertensive activity after po administration of 20 mg/kg dose in spontaneously hypertensive(SH) rats; Score is for average value of two animals; type: functional; in short: as §1
[17] = system: Rattus norvegicus; assay: Antihypertensive activity after po administration of 0.08 mg/kg dose in spontaneously hypertensive(SH) rats; score is for average value of four animals; type: functional; in short: as §1
[18] = system: Rattus norvegicus; assay: Antihypertensive activity after po administration of 0.31 mg/kg dose in spontaneously hypertensive(SH) rats; score is for average value of four animals; type: functional; in short: as §1
[19] = system: Canis familiaris; assay: Saluretic property in an anesthetized dog after 5 mg/kg po administration; score is for average of two animals; type: functional, Canis lupus familiaris
[20] = system: Rattus norvegicus; assay: Antihypertensive activity after oral administration of 0.31 mg/kg dose in spontaneously hypertensive(SH) rats; type: functional; in short: as §1
[21] = system: Rattus norvegicus; assay: Antihypertensive activity after po administration of 40 mg/kg dose in spontaneously hypertensive(SH) rats; score is for average value of two animals; type: functional; in short: as §1
[22] = system: Rattus norvegicus; assay: Antihypertensive activity after po administration of 5 mg/kg dose in spontaneously hypertensive(SH) rats; Score is for average value of six animals; type: functional; in short: as §1
[23] = system: Rattus norvegicus; assay: Antihypertensive activity after po administration of 0.08 mg/kg dose in spontaneously hypertensive(SH) rats; Score is for average value of six animals; type: functional; in short: as §1
[24] = system: Rattus norvegicus; assay: Antihypertensive activity after po administration of 0.31 mg/kg dose in spontaneously hypertensive(SH) rats; Score is for average value of six animals; type: functional; in short: as §1
[25] = system: Rattus norvegicus; assay: Antihypertensive activity after po administration of 1.25 mg/kg dose in spontaneously hypertensive(SH) rats; Score is for average value of six animals; type: functional; in short: as §1

SMILES: CC(C)(C)c1cc(I)c2c(c1)CNC1(CCCCC1)O2
- Antihypertensive score [1]: 1
- Antihypertensive score [2]: 0
- Saluretic score [3]: 5
- Saluretic score [4]: 5

SMILES: CC(C)(C)c1cc(Cl)c2c(c1)CNC1(CCCCC1)O2
- Antihypertensive score [5]: 0
- Saluretic score [3]: 3
- Saluretic score [4]: 5

SMILES: CN1CCC2(CC1)NCc1cc(C(C)(C)C)cc(Cl)c1O2
- Antihypertensive score [2]: 0
- Saluretic score [3]: 3
- Saluretic score [4]: 5

SMILES: CC(C)(C)c1cc(I)c2c(c1)CNC1(CCC3(CC1)NCc1cc(C(C)(C)C)cc(I)c1O3)O2 (stereo unspecified)
- Antihypertensive score [6]: 0
- Saluretic score [3]: 2
- Antihypertensive score [7]: 2

SMILES: CC(C)(C)c1cc(I)c2c(c1)C[N+](C)(C)C1(CCC(C(C)(C)C)CC1)O2.[I-] (stereo unspecified)
- Saluretic score [8]: 0
- Antihypertensive score [9]: 2
- Saluretic score [3]: 0
- Antihypertensive score [7]: 0

SMILES: CC(C)(C)c1cc(I)c2c(c1)C[N+](C)(C)CO2.[I-]
- Antihypertensive score [10]: 0
- Antihypertensive score [5]: 2
- Saluretic score [3]: 0

SMILES: CC(C)(C)c1cc(I)c2c(c1)CNC1(CCCCCCCCCCC1)O2
- Saluretic score [11]: 2
- Antihypertensive score [12]: 0
- Antihypertensive score [2]: 1
- Saluretic score [3]: 4

SMILES: CC(C)(C)c1cc(I)c2c(c1)CNC1(CCN(CCc3ccccc3)CC1)O2
- Antihypertensive score [12]: 0
- Antihypertensive score [13]: 1
- Saluretic score [3]: 4
- Saluretic score [4]: 5

SMILES: CC(C)(C)c1cc(I)c2c(c1)CNC1(O2)C2CC3C(C2)C31 (stereo unspecified)
- Antihypertensive score [12]: 1
- Antihypertensive score [13]: 2
- Saluretic score [3]: 5
- Saluretic score [4]: 5

SMILES: CC(C)(C)c1cc(I)c2c(c1)C[N+](C)(C)C1(CCNCC1)O2.[Cl-]
- Antihypertensive score [5]: 0
- Antihypertensive score [14]: 0
- Saluretic score [3]: 0
- Saluretic score [4]: 0

SMILES: CC1(C)CC(C)(C)CC2(C1)NCc1cc(C(C)(C)C)cc(I)c1O2
- Antihypertensive score [10]: 0
- Antihypertensive score [2]: 1
- Saluretic score [3]: 4

SMILES: CC(=O)N1CCC2(CC1)Oc1c(I)cc(C(C)(C)C)cc1C[N+]2(C)C.[I-]
- Antihypertensive score [15]: 0
- Antihypertensive score [16]: 2
- Saluretic score [3]: 0
- Saluretic score [4]: 0

SMILES: CC(C)(C)c1cc(I)c2c(c1)C[N+](C)(C)C1(CCCCC1)O2.[I-]
- Antihypertensive score [12]: 2
- Antihypertensive score [17]: 0
- Antihypertensive score [18]: 2
- Saluretic score [3]: 0
- Saluretic score [4]: 0

SMILES: CC(C)(C)c1cc(I)c2c(c1)CN(CN1COc3c(I)cc(C(C)(C)C)cc3C1)CO2
- Antihypertensive score [9]: 0

SMILES: CC(C)(C)c1cc(I)c2c(c1)C[N+](C)(C)C1(CCCC1)O2.[I-]
- Antihypertensive score [5]: 3
- Antihypertensive score [14]: 0

SMILES: CC1CCC2(CC1)Oc1c(I)cc(C(C)(C)C)cc1C[N+]2(C)C.[I-] (stereo unspecified)
- Antihypertensive score [14]: 0

SMILES: CC(C)(C)c1cc(I)c2c(c1)CNC1(CCSCC1)O2
- Saluretic score [19]: 2
- Antihypertensive score [10]: 0
- Antihypertensive score [14]: 2
- Saluretic score [3]: 4

SMILES: CC(C)(C)c1cc(I)c2c(c1)C[N+](C)(C)C(C)(C)O2.[I-]
- Antihypertensive score [5]: 0

SMILES: CC(C)(C)c1cc(I)c2c(c1)CNC1(CCC(C(=O)O)CC1)O2 (stereo unspecified)
- Antihypertensive score [12]: 2
- Antihypertensive score [14]: 2
- Saluretic score [3]: 4
- Saluretic score [4]: 5

SMILES: CC(C)(C)c1cc(Cl)c2c(c1)C[N+](C)(C)C1(CCCCC1)O2.[I-]
- Antihypertensive score [5]: 0.5
- Antihypertensive score [14]: 0
- Saluretic score [3]: 0

SMILES: CN1CCC2(CC1)NCc1cc(C(C)(C)C)cc(I)c1O2
- Antihypertensive score [5]: 2
- Antihypertensive score [2]: 1
- Saluretic score [3]: 4
- Saluretic score [4]: 5

SMILES: CC(C)(C)c1cc(I)c2c(c1)CNC1(O2)C2CC3CC(C2)CC1C3 (stereo unspecified)
- Antihypertensive score [12]: 0
- Antihypertensive score [14]: 2
- Saluretic score [3]: 3
- Saluretic score [4]: 0

SMILES: CC(=O)N1CCC2(CC1)NCc1cc(C(C)(C)C)cc(I)c1O2
- Antihypertensive score [5]: 0
- Saluretic score [4]: 4

SMILES: CC(=O)Oc1cc(C(C)(C)C)cc2c1OC1(CCCCC1)[N+](C)(C)C2.[I-]
- Saluretic score [8]: 0
- Antihypertensive score [20]: 1
- Antihypertensive score [6]: 2
- Saluretic score [3]: 0

SMILES: CC(C)(C)c1cc(Cl)c(O)c(CN)c1.Cl
- Antihypertensive score [21]: 2
- Antihypertensive score [14]: 0
- Saluretic score [3]: 6
- Saluretic score [4]: 4

SMILES: CC(C)(C)c1cc(I)c(O)c(CN)c1.Cl
- Antihypertensive score [22]: 3
- Antihypertensive score [23]: 0
- Antihypertensive score [24]: 1
- Antihypertensive score [25]: 2
- Saluretic score [3]: 6
- Saluretic score [4]: 6

SMILES: CC(C)(C)c1cc(I)c2c(c1)CNC1(CCC(C(C)(C)C)CC1)O2 (stereo unspecified)
- Saluretic score [8]: 5
- Antihypertensive score [9]: 0
- Saluretic score [3]: 4
